In PMC2973230 (Biochemical Journal, 2010):

What was measured:
[1] = target: T1, OgOGA (Oceanicola granulosus OGA) (Oceanicola granulosus, UniProt Q2CEE3); experiment: Enzymatic deglycosylation of glycopeptide monitored by LC-MS; format: biochemical; conditions: detected by LC-MS; 785 Da to 582 Da
Method in brief: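 OgOGA expressed in E. coli as a GST fusion from a gene cloned from genomic DNA, then purified by affinity, anion-exchange and size-exclusion chromatography. Glycopeptide loss of GlcNAc followed by LC–MS: reversed-phase C18 HPLC with diode-array UV detection, coupled to a high-resolution TOF mass spectrometer.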

[2] = target: T1, OgOGA (Oceanicola granulosus OGA); experiment: Inhibition of OgOGA by OGA inhibitors, 4MU-GlcNAc substrate; format: biochemical
Method in brief: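 OgOGA was a GST fusion expressed in E. coli and purified by affinity, anion-exchange and size-exclusion steps. Activity was measured in 25 mM Tris/HCl pH 7.5 with 0.1 mg/ml BSA and 2% DMSO at 37 °C. 4MU-GlcNAc was used at its Km for 20 min, with fluorescence read at ex 360/em 460 nm. Run in triplicate.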

T1 sequence (Q2CEE3 whole entry, the tested form may be a part): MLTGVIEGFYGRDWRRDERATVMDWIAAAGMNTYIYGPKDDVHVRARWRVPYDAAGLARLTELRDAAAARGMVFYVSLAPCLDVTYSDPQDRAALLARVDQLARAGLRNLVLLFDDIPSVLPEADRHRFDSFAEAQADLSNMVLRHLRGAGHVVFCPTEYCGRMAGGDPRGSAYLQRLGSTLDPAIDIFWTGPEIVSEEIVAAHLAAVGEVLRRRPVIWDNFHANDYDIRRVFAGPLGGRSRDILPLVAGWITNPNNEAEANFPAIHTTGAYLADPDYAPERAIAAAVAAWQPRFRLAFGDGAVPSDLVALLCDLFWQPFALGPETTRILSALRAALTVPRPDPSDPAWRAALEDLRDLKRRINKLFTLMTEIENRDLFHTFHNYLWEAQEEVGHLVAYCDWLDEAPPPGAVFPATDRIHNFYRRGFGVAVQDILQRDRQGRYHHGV

Row | Deglycosylation of glycopeptide by OgOGA [1] | IC50 [2] [µM] | Compound
1 | quantitatively deglycosylate |  | Ac-VAHS(-β-O-GlcNAc)GA-NH2
2 |  | 11 | CC(=O)N[C@H]1/C(=N/OC(=O)Nc2ccccc2)O[C@H](CO)[C@@H](O)[C@@H]1O [PUGNAc, O-(2-acetamido-2-deoxy-D-glucopyranosylidene)amino-N-phenylcarbamate]
